Eleven molecules from ChEMBL document CHEMBL2440109, “Synthesis and antimycobacterial activity of isoniazid derivatives from renewable fatty acids” (2013) can be followed below.

Values after ≈ are worked out from the molar mass of the structure shown. Some results are limits rather than exact numbers.

What all share (format): functional
Test [1] concerns Mycobacterium tuberculosis. Description: Antimycobacterial activity against rifampicin-resistant Mycobacterium tuberculosis ATCC 35338 harboring rpoB His-526-Tir gene mutant after 7 days by REMA assay. Summed up: (§1)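 MIC by resazurin microtiter assay. Bacteria suspended in sterile water with glass beads, vortexed, turbidity set to McFarland tube 1 (3.2 × 10^6 CFU/mL), then diluted 1:20 in Middlebrook 7H9. Compounds in DMSO, two-fold serial dilutions (100.0-3.2 µg/mL) in 7H9 with 10% OADC. Incubated 37 °C for 7 days, resazurin added, further 2 days at 37 °C. MIC read from colour change.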

For test [2], the system named is Mycobacterium tuberculosis. Description: Antimycobacterial activity against isoniazid-resistant Mycobacterium tuberculosis 1896HF harboring inhA mutant after 7 days by REMA assay. Summed up:
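MIC by resazurin microtiter assay. Bacteria suspended in sterile water with glass beads, vortexed, turbidity set to McFarland tube 1 (3.2 × 10^6 CFU/mL), then diluted 1:20 in Middlebrook 7H9. Incubated 37 °C for 7 days, resazurin added, further 2 days at 37 °C. MIC read from colour change.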

The subject of test [3] is Mycobacterium tuberculosis. The test is described as follows: Antimycobacterial activity against isoniazid-resistant Mycobacterium tuberculosis ATCC 35822 harboring katG mutant after 7 days by REMA assay. In outline:
as §1

Take `CCCCCCCCCCCCCCCC(=O)NNC(=O)c1ccncc1`: the MIC amounted to 0.003 µg/mL (≈ 0.00799 µM) in test [1], 0.78 µg/mL (≈ 2.08 µM) in test [2] and 0.125 µg/mL (≈ 0.333 µM) in test [3].

For the molecule `CCCCC/C=C\C/C=C\CCCCCCCC(=O)NNC(=O)c1ccncc1`, the minimal inhibitory concentration (MIC) stood at 0.03 µg/mL (≈ 0.0751 µM) in test [1], 12.5 µg/mL (≈ 31.3 µM) in test [2] and 2 µg/mL (≈ 5.01 µM) in test [3].

`CCCCCCCC/C=C\CCCCCCCC(=O)NNC(=O)c1ccncc1`: the figures for the MIC in test [1], in test [2] and in test [3] were 0.003 µg/mL (≈ 0.00747 µM), 1.56 µg/mL (≈ 3.88 µM) and 0.25 µg/mL (≈ 0.623 µM), respectively.

`NNC(=O)c1ccncc1` [ISONIAZID]: the minimum inhibitory concentration (MIC) in test [1] worked out at 0.015 µg/mL (≈ 0.109 µM); in test [2] it was 2 µg/mL (≈ 14.6 µM); in test [3], 2 µg/mL (≈ 14.6 µM).

Consider `CCCCCC[C@@H](O)C/C=C\CCCCCCCC(=O)NNC(=O)c1ccncc1`, for which the values for the minimal inhibitory concentration (MIC) in test [1], in test [2] and in test [3] were 0.015 µg/mL (≈ 0.0359 µM), 12.5 µg/mL (≈ 29.9 µM) and 25 µg/mL (≈ 59.9 µM), respectively.

Take `CCCCCCCC/C=C\CCCCCCCC(=O)NN` [OLEOHYDRAZIDE]: the minimum inhibitory concentration (MIC) was 50 µg/mL (≈ 169 µM) in test [1], more than 100 µg/mL in test [2] and 50 µg/mL (≈ 169 µM) in test [3].

With `CC/C=C\C/C=C\C/C=C\CCCCCCCC(=O)NNC(=O)c1ccncc1`, the MIC in test [1] amounted to 0.03 µg/mL (≈ 0.0755 µM); in test [2] it was 12.5 µg/mL (≈ 31.4 µM); in test [3], 25 µg/mL (≈ 62.9 µM).

Take `CO[C@H]1/C=C/O[C@@]2(C)Oc3c(C)c(O)c4c(O)c(c(/C=N/N5CCN(C)CC5)c(O)c4c3C2=O)NC(=O)/C(C)=C\C=C\[C@H](C)[C@H](O)[C@@H](C)[C@@H](O)[C@@H](C)[C@H](OC(C)=O)[C@@H]1C` [RIFAMPIN]: the MIC is more than 2 µg/mL in test [1] and 0.03 µg/mL (≈ 0.0365 µM) in test [3].

As to `CCCCCCCC/C=C/CCCCCCCC(=O)NNC(=O)c1ccncc1`, the minimal inhibitory concentration (MIC) in test [1] is 0.0019 µg/mL (≈ 0.00473 µM); in test [2] it was 6.25 µg/mL (≈ 15.6 µM); in test [3], more than 50 µg/mL.

As to `CCCCCCCCCCCCCCCCCC(=O)NNC(=O)c1ccncc1`, the MIC was 0.003 µg/mL (≈ 0.00743 µM) in test [1], 3.12 µg/mL (≈ 7.73 µM) in test [2] and 0.25 µg/mL (≈ 0.619 µM) in test [3].

Turning to `CCCCCCCC/C=C\CCCCCCCC(=O)O` [OLEIC ACID], the minimum inhibitory concentration (MIC) in test [1], in test [2] and in test [3] was more than 100 µg/mL in each case.
